The RNAGym collection of RNA variant scans (doi:10.1126/science.aae0568)
Fewer inactive variants are shown than the library holds.

B1: tRNA (parent)
chain: GUUCCGUUGGCGUAAUGGUAACGCGUCUCCCUCCUAAGGAGAAGACUGCGGGUUCGAGUCCCGUACGGAACG

Variants of: B1
Assay: yeast fitness relative to wild type (ratio to wild type); higher = fitter; tRNA-Arg(CCU), competitive growth, 37 C, YPD
Method in brief: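 A pool of Saccharomyces cerevisiae strains, each with a tRNA-Arg(CCU) gene variant at the native genomic locus, was competed in YPD at 37°C for 24 hours across six parallel replicates. The variants had been chemically synthesised at a 3% per-site mutation rate over 69 sites, and gene amplicons before and after competition were read by 100-nucleotide paired-end sequencing. Darwinian fitness relative to wild type rested on changes in genotype frequencies. Genotypes required ≥ 100 starting reads, and estimates < 0.5 were set to 0.5.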

Variant | yeast fitness
GUUCCGUUGGCGUAGUGAUAACGCGUCUCCCUCCUAAGGAGAAGACUGCGGGUUCGACUCCCGUACGGUACG | ≤ 0.5
GUUCCGUUGGCGUAAUGGUAACGCGUCUCCCUCCCAAGGAGAAGACUGUGGGUUCGAGUCCCGUAUGGAACG | 0.681
GUUGCGUUGGCGUGAUGGUAACGCGUCUCCCUCCUAAGGAGAAGACUGCGGGUUCGAGUCCCGUACGAAACG | 0.59
GUUCCGUUAGCGUAAUGGUAUCGCGUCUCCGUCCUAAGGAGAAGACUGCGGGUUCGAGUCCCAUAAGGAACG | ≤ 0.5
GUUCGGUUGGCGUAUUGGUAACGCGUCUCCCUCCUAAGGAGAAGACUGCGGGUUCGAAUCCCGUACAGAACG | 0.626
GUUCCGUUGGCGUAAUGGUAACGCGUCUCCCUCCUAAGGAGAAGACUACGGGUUCGAGUCCGGUACGGUACG | 1.03
GUUCCGUUGGCGUACUGGAAACGGGUCUCCCUCGUAAGGAGAAGAUUGCGGGUCCGAGUCACGUACGGAUCG | ≤ 0.5
GUUCCGGUGGCGUAAUGGUAAGGCGUCUCCCUCCUAAGGAGAUGACAGCGAGUUCGAGUCCCGUACGGAACG | 0.664
GUUACGUUGGCGUAGUGGUAACGCGUCUCCCUUCUAAGGAGAAGACUGCGGGUUCGAGUCCCGUACGGAACG | 0.753
GUUCCGUUGGCGUUAUGGUAAUGCGUCUCCCUCCUAAGGAGAAGACUGCGGGUUCGAGUCCCGUACGGAACG | 0.54
GCUCCGUUGGCGUAAAGGUAACGCGUCUCCCUCCUAAGGAGAAGACUGCGGGUUCGAGUCCCAUACGGAACG | 0.705
GUUCCGUUGGCGUAAUGGUAACGCGUCUCCCUCCCAAGGAGAAGACAGCGGGUUCGAGUCCCGUACGGAACG | 0.734
GUUGCCUUGGCGUAAUGGUAACGCGUCUCACUCCUAAGGAGAAGACUGCGGGUUCGAGUCCCGUACGGAACG | ≤ 0.5
GUUCCGUUGGCGUAAUGGUAACGCGUCUGCCUCCUAAGGAGCAGACUGCGGGUUCAAGUCCCGUACGGAACG | 0.601
GUUCCGUAGGCGUAAUGGUAAUGCGUCUCCCUCCUAAGGAGAAGACUGCGGGUUCGAGUCCCGUACGGAACG | 0.634
GUUCCGAUGGCGUAAUGGUAACCCGUCUCCGUUCUAAGGAGGAGACUGCGGCUUCGACUCCCGUACGGAACG | ≤ 0.5
GUUGCGUUGGCGUAAUGGUUACGCGUCUGCAUCCUAAAGAGAAGACUGCGGGUUCGAGUCCCGUACGGAACG | ≤ 0.5
GUUCCGUUGGCGUAAUGGUAACGCGUCUCCCUCCUAAGGAGAAAACUGCGGAUUCGAGUCCCGUACGGAACG | 0.827
GUUCCGUUGGCGUAAUGGUAACGCGUCUCACUCCUAAGGAGAAGACUGCGGGUUUGAGUCCCGUACGGAACG | 0.686

Variant | yeast fitness
GUUCCGUUGGCGUAAUGGUAACGCGUCUCCUUCCUAAGGAGAAGACUGCGGGUUCGUGUCCCGUACGGAACG | 0.619
GUUCCGUUGGCCUAAUGGUAUCGCGUCUCCCUCCUAAGGAGUAGACUGCGGGUUCGAGUCCCGUACGGAACG | 0.611
GUUCCGUUGGCGUAAUGGUAACGCGUCUUCCUCCUAACGAGAAGACUGCGGGUUCGAGUCCCAUACGGAACG | ≤ 0.5
GUUCCGUUGGCCUAAUGGUAACGCGUCUCCCUCCUAAGGAGAUGACUGCGGGUCCGAGUCCCGUACGGAACG | ≤ 0.5
GUUCCGUUGGCGUAAUGGUAACGCGCCUUCCUCCUAAGGAGAAGACUGCGGGUUCGAGUCCCGUACGGAACG | 0.869
GUUCCGUGGCCGUAAUGGUGACGCGUCUCCCUCCUAAGGAGAAGACUGCGGGUUCGAGUCCCAUACGGAACG | ≤ 0.5
GUUCCGUUGGCGUAAUGGUAACGCGUCUCCCUCUUAUGGAGAAGGCUGCGGGUUCGAGUCCCGUACGGAACG | ≤ 0.5
GUUUCGUUGGCGUAAUGGUAACGCGUCUCCCUCAUAAGGAGAAGACUGCGGGUUCAAGUGCCGUACGGAACG | ≤ 0.5
GUUCCGUUGGCGUAAUGGUAACGCGUCUCCCUUCUAAGGAGAAGACUGCGGGUUCGAGUCCCGUACCGAACG | 0.839
GCUCCGUUGGCGUAAUGGUAACGCGUCUCCUUCCUAAGGAGAAGACUGCGGGUUCGAGUCCCGUACGGAACG | 0.892
GUUCCGUUGGCGUAUUGGUAACGGGUCUCCCUCCUAAGGAGAAGACUGCGGGAUCGAGUCCCGAACGGAACG | ≤ 0.5
GUUCCGUUGGCGUAAGGGUAACGCGUCUCCUUCCUAAGGAGAAGACUGCGGGUUCGAAUCCCGUACGGAACG | 0.633
GUUCCGUUGGCGUUAUGAUAACGCGUCUCCCUCCAAAGGAGAAGAGUGCGGGUUCGAGUCCCGUACGGUACG | 0.591
GUUCCGUGGGCGUAAUGGUAACGCGUCUCGUUCCUAAGAAGAAGACUGCGGGUUCGAGUCCCGUACGGAACG | 0.507
GUUCCGUUGGCGUAAUGGUAACGCGUCUCCCUCCUAAGGAGAGGAUUGCGGGUUCGAGUGCCGUACGUAACG | 0.567
GUUCCCUUGGCGUAAUAGUAACGAGUCUCCCCCCUAAGGAGAAGCCUGCGGGUUCGAGUACCGUACGGUACG | ≤ 0.5
GUUCCGUUGGCGUAAUGGUAACACGUCUCCCUCCUAGGGAGAAGACUGCGGGUUCGAGUCCCGUACGGAACG | 0.57
GUUCCGUUGGCGUAAUGAUAAAGCGUCUCCCUCCUAAGGAGAAGACUGCGGGUUCGAGUCCCGUACGGAACG | 0.805
GUUCCGUUGGCGUAAUGGUGACGCGUGUCCCUCCUAAGGAGAAGACUGCGGGUUCGAGUCCCGUACGGAACG | 0.608
